The results in this text go back to ChEMBL document CHEMBL4145519, “Structural investigations on coumarins leading to chromeno[4,3-c]pyrazol-4-ones and pyrano[4,3-c]pyrazol-4-ones: New scaffolds for the design of the tumor-associated carbonic anhydrase isoforms IX and XII” (Eur J Med Chem, 2018).

Activity calls are given as the source filed them. The calls are words filed in the database; no cut-off is given here.

One data set has as its target Carbonic anhydrase 12 (Homo sapiens, UniProt O43570). Briefly: Inhibition of human CA12 after 15 mins by stopped-flow CO2 hydration assay.
A further data set has as its target Carbonic anhydrase 2 (Homo sapiens, UniProt P00918). Briefly: Inhibition of human CA2 after 15 mins by stopped-flow CO2 hydration assay.
In another data set the target is Carbonic anhydrase 1 (Homo sapiens, UniProt P00915). Description: Inhibition of human CA1 after 15 mins by stopped-flow CO2 hydration assay.
Carbonic anhydrase 1, sequence (P00915 whole entry): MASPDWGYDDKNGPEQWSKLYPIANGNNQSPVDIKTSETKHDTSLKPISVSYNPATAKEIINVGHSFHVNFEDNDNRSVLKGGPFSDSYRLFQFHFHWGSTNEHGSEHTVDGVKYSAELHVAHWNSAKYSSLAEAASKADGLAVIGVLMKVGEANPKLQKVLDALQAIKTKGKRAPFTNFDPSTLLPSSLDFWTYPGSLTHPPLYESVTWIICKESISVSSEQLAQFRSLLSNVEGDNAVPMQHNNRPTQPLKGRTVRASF
The target of another data set is Carbonic anhydrase 9 (Homo sapiens, UniProt Q16790). Briefly: Inhibition of human CA9 after 15 mins by stopped-flow CO2 hydration assay.
Data set [1] relates to HT-29. Briefly: Antiproliferative activity against human HT-29 cells at 30 to 300 uM after 48 hrs under normoxic conditions by MTT assay. The class given is functional, cell-based. In outline: (§1)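 HT-29 colon cancer cells in DMEM high glucose with 20% FBS were seeded at 1·10^4/well. After 24 h they were exposed to 0–300 μM compound for 16, 48 or 72 h in air (20% O2, 5% CO2, 37 °C). MTT (1 mg/ml) was added for 30 min, formazan dissolved in DMSO and read at 550 nm. Viability is relative to untreated control (100%). Quadruplicates on ≥3 cell batches, mean ± SEM.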
(Tetrazolium dyes change colour on reduction, which living cells bring about.)

Data set [2] has as its system HT-29. Description: Antiproliferative activity against human HT-29 cells at 30 to 300 uM after 48 hrs under hypoxic conditions by MTT assay. The class given is functional, cell-based. In outline: (§2)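 Hypoxic workstation at 0.1% O2, 5% CO2 and residual N2. HT-29 cells (DMEM high glucose, 20% FBS; 1·10^4/well) were treated 24 h post-plating with 0–300 μM compound for 16, 48 or 72 h. Viability was measured by MTT reduction (1 mg/ml, 30 min, 37 °C; DMSO-dissolved formazan, A550) and expressed as % of untreated control. Quadruplicates, ≥3 batches, mean ± SEM.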

For data set [3], the system named is HT-29. Briefly: Antiproliferative activity against human HT-29 cells after 16 hrs under normoxic conditions by MTT assay. Type of data set: functional, cell-based. In outline: as §1
For data set [4], the system named is HT-29. Description: Antiproliferative activity against human HT-29 cells at 30 to 300 uM after 72 hrs under hypoxic conditions by MTT assay. The class given is functional, cell-based. In outline:
as §2

Data set [5] concerns HT-29. Description: Antiproliferative activity against human HT-29 cells at 30 to 100 uM after 16 hrs under normoxic conditions by MTT assay. Type of data set: functional, cell-based. The essentials:
as §1

Data set [6] concerns HT-29. Description: Antiproliferative activity against human HT-29 cells at 30 to 100 uM after 48 hrs under normoxic conditions by MTT assay. Type of data set: functional, cell-based. The essentials: as §1
Data set [7] in a line: Solubility of the compounds at 300 uM. The class given is physicochemical.
The test system of data set [8] is HT-29. Description: Antiproliferative activity against human HT-29 cells at 30 to 300 uM after 16 hrs under normoxic conditions by MTT assay. Type of data set: functional, cell-based. In outline: as §1

Carbonic anhydrase 12, sequence (O43570 whole entry): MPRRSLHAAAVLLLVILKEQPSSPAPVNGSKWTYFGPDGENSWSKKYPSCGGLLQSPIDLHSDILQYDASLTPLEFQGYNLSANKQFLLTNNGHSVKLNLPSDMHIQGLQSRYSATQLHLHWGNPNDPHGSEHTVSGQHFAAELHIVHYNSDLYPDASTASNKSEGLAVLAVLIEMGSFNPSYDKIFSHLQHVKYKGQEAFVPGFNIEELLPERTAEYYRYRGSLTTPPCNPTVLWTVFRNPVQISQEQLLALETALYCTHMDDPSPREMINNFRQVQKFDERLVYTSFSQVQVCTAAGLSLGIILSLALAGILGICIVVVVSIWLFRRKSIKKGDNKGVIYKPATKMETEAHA

For orientation: Ki means the dissociation constant of the complex between target and ligand, obtained from inhibition or displacement. A low value points to a stronger hold on the target. For the compound `Cn1nc2c(c1Cc1ccccc1)c(=O)oc1ccccc12`, the Ki at Carbonic anhydrase 12 is 33.3 nM; at Carbonic anhydrase 2 it was over 10000 nM; on Carbonic anhydrase 1 it was over 10000 nM; at Carbonic anhydrase 9, 555 nM.

On to `Cc1nn(-c2ccccc2)c2c1c(=O)oc1ccc(N(C)C)cc12`, for which the Ki was 360 nM at Carbonic anhydrase 12, over 10000 nM on Carbonic anhydrase 2, over 10000 nM on Carbonic anhydrase 1 and 59.4 nM on Carbonic anhydrase 9.

Take `O=c1oc2ccccc2c2nn(-c3ccccc3)cc12`: the Ki at Carbonic anhydrase 12 was over 10000 nM; at Carbonic anhydrase 2 it was over 10000 nM; at Carbonic anhydrase 1, over 10000 nM; on Carbonic anhydrase 9 it was 37.6 nM.

As for `Cc1nn(-c2ccccc2)c2c1c(=O)oc1ccc(Br)cc12`, the Ki at Carbonic anhydrase 12 is 7.1 nM; at Carbonic anhydrase 2 it was over 10000 nM; at Carbonic anhydrase 1, over 10000 nM; on Carbonic anhydrase 9, 8.5 nM.

As to `Cc1nn(Cc2ccccc2)c2c1c(=O)oc1ccccc12`, the Ki at Carbonic anhydrase 12 was 732 nM; on Carbonic anhydrase 2 it was over 10000 nM; on Carbonic anhydrase 1, over 10000 nM; on Carbonic anhydrase 9, 371 nM.

Regarding `COc1ccc(-n2nc(C)c3c(=O)oc4ccccc4c32)cc1`, the Ki is over 10000 nM at Carbonic anhydrase 12, over 10000 nM at Carbonic anhydrase 2, over 10000 nM at Carbonic anhydrase 1 and 40.2 nM at Carbonic anhydrase 9.

As to `Cc1cc2nn(-c3ccccc3)c(C)c2c(=O)o1`, the Ki is over 10000 nM on Carbonic anhydrase 12, over 10000 nM on Carbonic anhydrase 2, over 10000 nM at Carbonic anhydrase 1 and 41.4 nM on Carbonic anhydrase 9. The result with HT-29 [1], in the data set with HT-29 [2] and with HT-29 [4] was Active. For the same compound, the Activity entry with HT-29 [3] is “Dose-dependent effect”.

For `O=c1oc2ccccc2c2nn(Cc3ccccc3)c(Cc3ccccc3)c12`, the Ki is 672 nM on Carbonic anhydrase 12, over 10000 nM on Carbonic anhydrase 2, over 10000 nM at Carbonic anhydrase 1 and 290 nM on Carbonic anhydrase 9.

`CCOc1c(C(C)=O)c(=O)oc2ccc(Br)cc12`: the Ki at Carbonic anhydrase 12 is 737 nM; on Carbonic anhydrase 2, over 10000 nM; on Carbonic anhydrase 1, over 10000 nM; at Carbonic anhydrase 9, 46.4 nM.

In the case of `Cc1nn(-c2ccc(Cl)cc2)c2c1c(=O)oc1ccccc12`, the Ki was over 10000 nM at Carbonic anhydrase 12, over 10000 nM at Carbonic anhydrase 2, over 10000 nM at Carbonic anhydrase 1 and 403 nM at Carbonic anhydrase 9.

Regarding `Cc1nn(-c2ccc(C(=O)O)cc2)c2c1c(=O)oc1ccccc12`, the Ki on Carbonic anhydrase 12 was 24.7 nM; at Carbonic anhydrase 2 it was over 10000 nM; on Carbonic anhydrase 1 it was over 10000 nM; at Carbonic anhydrase 9, 1960 nM.

With `Cc1nn(-c2ccccc2)c2c1c(=O)oc1ccc([N+](=O)[O-])cc12`, the Ki at Carbonic anhydrase 12 is over 10000 nM; at Carbonic anhydrase 2, over 10000 nM; at Carbonic anhydrase 1, over 10000 nM; on Carbonic anhydrase 9 it was 27.1 nM. Further, the result in the data set on HT-29 [1] and in the data set on HT-29 [2] was Active. Besides, the Activity entry in the data set with HT-29 [3] is “Dose-dependent effect”.

For the compound `Cc1nn(-c2ccccc2)c2c1c(=O)oc1cc(Cl)ccc12`, the Ki was 819 nM on Carbonic anhydrase 12, over 10000 nM on Carbonic anhydrase 2, over 10000 nM at Carbonic anhydrase 1 and 57.9 nM at Carbonic anhydrase 9.

As for `CC(=O)c1cc2cc([N+](=O)[O-])c(Cl)cc2oc1=O`, the Ki is 6400 nM on Carbonic anhydrase 12, over 10000 nM at Carbonic anhydrase 2, over 10000 nM on Carbonic anhydrase 1 and 561 nM on Carbonic anhydrase 9.

On to `CNc1ccc2oc(=O)c3c(C)nn(-c4ccccc4)c3c2c1`, for which the Ki is 737 nM on Carbonic anhydrase 12, over 10000 nM on Carbonic anhydrase 2, over 10000 nM at Carbonic anhydrase 1 and 51.3 nM at Carbonic anhydrase 9.

As to `Cc1c2c(=O)oc3ccc([N+](=O)[O-])cc3c2nn1-c1ccccc1`, the Ki was 360 nM at Carbonic anhydrase 12, over 10000 nM at Carbonic anhydrase 2, over 10000 nM on Carbonic anhydrase 1 and 35.8 nM on Carbonic anhydrase 9.

As for `Cc1ccc(-n2nc(C)c3c(=O)oc4ccccc4c32)cc1`, the outcome in the data set on HT-29 [5] and in the data set on HT-29 [6] was Active. For the same compound, the inhibition constant (Ki) at Carbonic anhydrase 12, at Carbonic anhydrase 2 and on Carbonic anhydrase 1 was over 10000 nM each time. The solubility result in data set [7] is “Insoluble”.

On to `Cc1nn(-c2ccccc2)c2c1c(=O)oc1cc(Cl)c([N+](=O)[O-])cc12`, for which the Ki at Carbonic anhydrase 12 is 6060 nM; at Carbonic anhydrase 2 it was over 10000 nM; at Carbonic anhydrase 1, over 10000 nM; at Carbonic anhydrase 9 it was 801 nM.

For the compound `CC(=O)c1c(O)c2ccccc2oc1=O`, the Ki at Carbonic anhydrase 12 was 453 nM; at Carbonic anhydrase 2, over 10000 nM; on Carbonic anhydrase 1, over 10000 nM; on Carbonic anhydrase 9 it was 35.9 nM.

On to `Cc1nn(-c2ccccc2)c2c1c(=O)oc1ccc(NC(=O)Nc3ccccc3)cc12`, for which the Ki is 583 nM on Carbonic anhydrase 12, over 10000 nM at Carbonic anhydrase 2, over 10000 nM at Carbonic anhydrase 1 and 77.9 nM on Carbonic anhydrase 9.

Regarding `Cc1c2c(=O)oc3ccc(Br)cc3c2nn1-c1ccccc1`, the Ki at Carbonic anhydrase 12 is over 10000 nM; on Carbonic anhydrase 2, over 10000 nM; on Carbonic anhydrase 1, over 10000 nM; at Carbonic anhydrase 9, 25.2 nM.

Regarding `Cc1c2c(=O)oc3ccccc3c2nn1-c1ccccc1`, the Ki is 593 nM at Carbonic anhydrase 12, over 10000 nM at Carbonic anhydrase 2, over 10000 nM at Carbonic anhydrase 1 and 38.1 nM at Carbonic anhydrase 9.

`Cc1nn(-c2ccccc2C(=O)O)c2c1c(=O)oc1ccccc12`: the Ki at Carbonic anhydrase 12 is 27.3 nM; on Carbonic anhydrase 2 it was over 10000 nM; at Carbonic anhydrase 1, over 10000 nM; at Carbonic anhydrase 9 it was 76.8 nM.

With `CC(=O)c1cc2ccccc2oc1=O` [3-ACETYLCOUMARIN], the Ki is 7.8 nM at Carbonic anhydrase 12, over 10000 nM at Carbonic anhydrase 2, over 10000 nM at Carbonic anhydrase 1 and 152 nM at Carbonic anhydrase 9.

For the compound `Cc1nn(-c2ccccc2)c2c1c(=O)oc1ccc(NCc3ccccc3)cc12`, the Ki on Carbonic anhydrase 12 was 360 nM; on Carbonic anhydrase 2, over 10000 nM; on Carbonic anhydrase 1 it was over 10000 nM; at Carbonic anhydrase 9 it was 37.8 nM.

For `CC(=O)c1cc2ccc(Cl)cc2oc1=O`, the Ki at Carbonic anhydrase 12 was 4530 nM; at Carbonic anhydrase 2, over 10000 nM; on Carbonic anhydrase 1, over 10000 nM; at Carbonic anhydrase 9, 809 nM.

In the case of `Cn1nc(Cc2ccccc2)c2c(=O)oc3ccccc3c21`, the Ki was 343 nM at Carbonic anhydrase 12, over 10000 nM on Carbonic anhydrase 2, over 10000 nM on Carbonic anhydrase 1 and 19.7 nM at Carbonic anhydrase 9.

With `CC(=O)c1c(O)c2cc([N+](=O)[O-])ccc2oc1=O`, the Ki is 357 nM on Carbonic anhydrase 12, over 10000 nM on Carbonic anhydrase 2, over 10000 nM on Carbonic anhydrase 1 and 44.2 nM on Carbonic anhydrase 9.

For the compound `Cc1nn(-c2ccccc2)c2c1c(=O)oc1ccc(N)cc12`, the Ki on Carbonic anhydrase 12 is over 10000 nM; at Carbonic anhydrase 2, over 10000 nM; at Carbonic anhydrase 1, over 10000 nM; on Carbonic anhydrase 9, 34.5 nM. Moreover, the outcome in the data set with HT-29 [1], with HT-29 [8], with HT-29 [2] and in the data set on HT-29 [4] was Active.

Regarding `Cc1cc2c(c(C)nn2-c2ccccc2)c(=O)o1`, the Ki at Carbonic anhydrase 12 is 518 nM; on Carbonic anhydrase 2, over 10000 nM; on Carbonic anhydrase 1, over 10000 nM; on Carbonic anhydrase 9, 26.6 nM.

In the case of `COc1c(C(C)=O)c(=O)oc2ccc(Br)cc12`, the Ki on Carbonic anhydrase 12 is 706 nM; at Carbonic anhydrase 2 it was over 10000 nM; on Carbonic anhydrase 1 it was over 10000 nM; on Carbonic anhydrase 9 it was 90.7 nM.

For the compound `Cc1nn(-c2ccccc2)c2c1c(=O)oc1ccccc12`, the Ki at Carbonic anhydrase 12 was 5.8 nM; on Carbonic anhydrase 2, over 10000 nM; on Carbonic anhydrase 1, over 10000 nM; on Carbonic anhydrase 9, 9.6 nM. Also, the outcome in the data set on HT-29 [1] and in the data set on HT-29 [2] was Active. Also, the Activity result with HT-29 [3] is “Dose-dependent effect”.

On to `O=c1oc2ccccc2c2c1c(Cc1ccccc1)nn2Cc1ccccc1`, for which the Ki on Carbonic anhydrase 12 is 819 nM; on Carbonic anhydrase 2 it was over 10000 nM; at Carbonic anhydrase 1, over 10000 nM; on Carbonic anhydrase 9 it was 31.5 nM.

On to `COc1c(C(C)=O)c(=O)oc2ccccc12`, for which the Ki was 674 nM at Carbonic anhydrase 12, over 10000 nM on Carbonic anhydrase 2, over 10000 nM at Carbonic anhydrase 1 and 28.4 nM on Carbonic anhydrase 9.

As for `CC(=O)c1cc2cc([N+](=O)[O-])ccc2oc1=O`, the Ki was 695 nM on Carbonic anhydrase 12, over 10000 nM on Carbonic anhydrase 2, over 10000 nM on Carbonic anhydrase 1 and 44.9 nM at Carbonic anhydrase 9.

In the case of `CC(=O)Nc1ccc2oc(=O)c3c(C)nn(-c4ccccc4)c3c2c1`, the Ki is 646 nM on Carbonic anhydrase 12, over 10000 nM at Carbonic anhydrase 2, over 10000 nM at Carbonic anhydrase 1 and 26.8 nM on Carbonic anhydrase 9.
